Test [1] can be described thus: Induction of pSP64 plasmid DNA relaxation by agarose gel electrophoresis in presence of Cu2+. In short, it runs like this: (§1)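 Cell-free cleavage of supercoiled, covalently closed circular pSP64 plasmid DNA, with or without Cu2+. Reactions ran 1 h at 37 °C and were stopped with bromophenol blue in 30% glycerol. Products were resolved on 1% agarose containing 0.7 µg/mL ethidium bromide in Tris-borate-EDTA at 130 V for 3 h and viewed under UV. Forms I, II (nicked) and III (linear) were scored.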

The nature of test [2]: Induction of supercoiled pSP64 plasmid DNA cleavage assessed as increase in nicked form 2 at 1 uM by agarose gel electrophoresis. The method in brief:
as §1

The nature of test [3]: Induction of supercoiled pSP64 plasmid DNA cleavage assessed as increase in nicked form 2 at 0.25 uM by agarose gel electrophoresis in presence of Cu2+. In short, it runs like this:
as §1

Test [4] can be described thus: Induction of supercoiled pSP64 plasmid DNA cleavage assessed as increase in linear duplex form 3 by agarose gel electrophoresis. In short, it runs like this:
as §1

Test [5] in a line: Induction of supercoiled pSP64 plasmid DNA cleavage assessed as increase in nicked form 2 at 10 uM by agarose gel electrophoresis. In short, it runs like this: as §1
A short description of test [6]: Induction of supercoiled pSP64 plasmid DNA cleavage assessed as increase in nicked form 2 at 2.5 uM by agarose gel electrophoresis in presence of Cu2+. In short, it runs like this: as §1
Test [7] in a line: Induction of supercoiled pSP64 plasmid DNA cleavage assessed as increase in nicked form 2 at 500 nM by agarose gel electrophoresis in presence of Cu2+. In short, it runs like this: as §1
Test [8] in a line: Induction of supercoiled pSP64 plasmid DNA cleavage assessed as increase in linear duplex form 3 at 10 uM by agarose gel electrophoresis. The method in brief:
as §1

Active and inactive are the calls of the source. No cut-off for these calls is given here. Some results are limits rather than exact numbers.

As for `COc1cc([C@@H]2OC[C@@H]3[C@H]2CO[C@H]3c2cc(OC)c(O)c(OC)c2)cc(OC)c1O`, the figures for the Activity result in test [1] and in test [2] were “Dose-dependent effect” and more than 50%, respectively. The outcome in test [3] was Active. In addition, in test [4], the outcome was inactive.
Take `COc1cc(C=O)cc(OC)c1O`: the results for the Activity result in test [1] and in test [5] were “Dose-dependent effect” and more than 50%, respectively. Also, the outcome in test [6] was Active. In addition, the result in test [4] was inactive.
For the molecule `Oc1cc(O)c2c(c1)O[C@@H](c1ccc(O)c(O)c1)[C@@H](O)C2`, the Activity result in test [1] is “Dose-dependent effect”; in test [7], more than 50%. In addition, the result in test [8] was Active.
For `Oc1cc(O)c2c(c1)O[C@H](c1ccc(O)c(O)c1)[C@@H](O)C2` the same measures were “Dose-dependent effect”, more than 50% and “Active”.

Source of the values: ChEMBL document CHEMBL1155588, “Use of COMPARE analysis to discover functional analogues of bleomycin” (J Nat Prod, 2000).
